Measured values: ChEMBL document CHEMBL4138194, “Synthesis of unprecedented steroidal spiro heterocycles as potential antiproliferative drugs” (Eur J Med Chem, 2018)

What was measured:
A549 = assay: Antiproliferative activity against human A549 cells after 48 hrs by SRB assay; assay type: functional; details: A549, 48 h
In short: (§1)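 Seeded at 2 500 cells/well, per doubling time. Compounds were dissolved in DMSO at 400× the top test concentration and tested in triplicate at dilutions spanning 1–100 µM, starting day 1 after plating, with 0.25% v/v DMSO as control. After 48 h, cells were fixed with cold TCA for 60 min at 4 °C, then SRB-stained. Background-corrected OD was read at 530 nm, and percentage growth was calculated against untreated cells using T0 and end-point OD (NCI formulas).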

HBL-100 = assay: Antiproliferative activity against human HBL100 cells after 48 hrs by SRB assay; assay type: functional; details: HBL-100, 48 h; in short: as §1
HeLa = assay: Antiproliferative activity against human HeLa cells after 48 hrs by SRB assay; assay type: functional; in short: as §1
SW1573 = assay: Antiproliferative activity against human SW1573 cells after 48 hrs by SRB assay; assay type: functional; details: SW1573, 48 h; in short: as §1
T47D = assay: Antiproliferative activity against human T47D cells after 48 hrs by SRB assay; assay type: functional
In short: (§2)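 Plated at 5 000 cells/well, per doubling time. Compounds were dissolved in DMSO at 400× the maximum final concentration and tested in triplicate between 1 and 100 µM for 48 h, beginning day 1 after plating, with 0.25% v/v DMSO as control. Cells were then TCA-fixed for 60 min at 4 °C and SRB-stained. Background-corrected OD was read at 530 nm, and percentage growth was derived against untreated control from start and end OD (NCI formulas).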

WiDr = assay: Antiproliferative activity against human WiDr cells after 48 hrs by SRB assay; assay type: functional; in short: as §2
[1] = Cytotoxicity against human hTERT-BJ cells assessed as cell growth inhibition after 48 hrs SRB assay; assay type: cell-based
In short: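 BJ-hTert cells were seeded at 10 000/well and exposed from day 1 for 48 h to compounds in triplicate across 1–100 µM. DMSO stocks were 400× the top concentration, with a 0.25% v/v DMSO control. Cells were fixed with ice-cold TCA for 60 min at 4 °C and SRB-stained. Background-corrected OD was read at 530 nm, and percentage growth was computed relative to untreated cells using T0 and final OD (NCI formulas).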

Row | Structure (SMILES) | GI50 (A549) | GI50 (HBL-100) | GI50 (HeLa) | GI50 (SW1573) | GI50 (T47D) | GI50 (WiDr) | GI50 at 48 h [1]
1 | C[C@]12CC[C@@H]3c4ccc(O)cc4CC[C@H]3[C@@H]1CC[C@@]2(O)CNC(=S)NC1CCCCC1 | 4.5 µM | 5.1 µM | 3.3 µM | 14 µM | 3.9 µM | 2.8 µM | 
2 | C[C@]12CC[C@H](O)C[C@@H]1CC[C@@H]1[C@@H]2CC[C@@]2(C)[C@H]1CC[C@@]2(O)CN=[N+]=[N-] | > 100 µM | > 100 µM | > 100 µM | > 100 µM | > 100 µM | > 100 µM | 
3 | C[C@]12CC[C@@H]3c4ccc(O)cc4CC[C@H]3[C@@H]1CC[C@@]2(O)CN | 39 µM | 34 µM | 27 µM | 43 µM | 30 µM | 22 µM | 
4 | C[C@]12CC[C@H](O)C[C@@H]1CC[C@@H]1[C@@H]2CC[C@@]2(C)[C@H]1CC[C@@]2(O)CNC(=S)NC1CCCCC1 | 16 µM | 18 µM | 21 µM | 15 µM | 18 µM | 18 µM | 
5 | CCCCNC1=NC[C@@]2(CC[C@H]3[C@@H]4CC[C@H]5C[C@@H](O)CC[C@]5(C)[C@H]4CC[C@@]32C)O1 | 1.4 µM | 2.1 µM | 1.6 µM | 1.2 µM | 1.2 µM | 0.87 µM | < 1 µM
6 | CCCCNC(=S)NC[C@]1(O)CC[C@H]2[C@@H]3CCc4cc(O)ccc4[C@H]3CC[C@@]21C | 4.8 µM | 7.2 µM | 4.2 µM | 15 µM | 3.9 µM | 4.4 µM | 
7 | C[C@]12CC[C@@H]3c4ccc(O)cc4CC[C@H]3[C@@H]1CC[C@@]21CN=C(Nc2ccccc2)O1 | 2.6 µM | 4.4 µM | 3.3 µM | 3.4 µM | 2.6 µM | 2.6 µM | 1.4 µM
8 | C[C@]12CC[C@H](O)C[C@@H]1CC[C@@H]1[C@@H]2CC[C@@]2(C)[C@H]1CC[C@@]2(O)CN | 17 µM | 20 µM | 22 µM | 19 µM | 21 µM | 25 µM | 
9 | C[C@]12CC[C@@H]3c4ccc(OCc5ccccc5)cc4CC[C@H]3[C@@H]1CC[C@@]2(O)CN=[N+]=[N-] | 13 µM | 22 µM | 2.9 µM | 29 µM | 4.1 µM | 2.4 µM | 
10 | C[C@]12CC[C@H](O)C[C@@H]1CC[C@@H]1[C@@H]2CC[C@@]2(C)[C@H]1CC[C@@]2(O)CNC(=S)Nc1ccccc1 | 29 µM | 27 µM | 27 µM | 27 µM | 34 µM | 17 µM | 
